STAT1 act: STAT1 signaling activators, primary screen, cell-based, HTS, luciferase reporter; NIH 3T3 STAT1-luciferase reporter, IFN-gamma, luminescence; 100% = IFN-gamma alone, no compound; activation (% of control), % at 5.5 µM; actives 2.6% (n = 200,000); AID 932, 2007;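 active = activation above the screen-wide mean activation plus 3 SD, cut at about 130% in these data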;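 also: raw ratio to IFN-gamma control signal so 100% means no change and 0% no light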
STAT3 inh-1: IL-6 driven STAT3 reporter inhibitors, primary screen, U3A cells, luciferase, luminescence, MLSCN library | AID 862, 2007 | inhibition, % at 5.5 µM | IL-6 STAT3-luciferase reporter; host cell line lacks STAT1 | actives 0.89% (n = 190,000);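 active = inhibition above the mean inhibition across all screened compounds plus 3 SD, cut at about 44% in these data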;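 also: 0% = DMSO only wells and 100% = 100 µM nifuroxazide control wells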
APP 5'UTR act: activators of APP 5'UTR luciferase reporter, primary screen, SH-SY5Y cells; SH-SY5Y APP 5'UTR luciferase reporter, luminescence; zero percent = DMSO vehicle wells; AID 1276, 2008; activation, % at 2 µM; actives 1% (n = 190,000);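 active = activation above a set limit, based on mean plus 3 SD of controls, cut at about 140% in these data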
NF-kB neuron act: activators of NF-kB expression in neurons, primary screen, cell-based, HTS; fold change at 12.5 µM; human neuronal cells, NF-kB reporter expression; hits give high values; AID 1239, 2008; actives 1.6% (n = 190,000); in the data active = fold change above about 3.3
STAT3 activator: IL-6 driven STAT3 reporter potentiators, primary screen, U3A cells, luciferase, luminescence, MLSCN library | IL-6 STAT3-luciferase reporter; 100% = signal with IL-6 EC80 alone | activation (% of control), % at 5.6 µM | actives 0.91% (n = 190,000) | AID 871, 2007;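 active = activation above the screen-wide mean of compound activation plus 3 SD, cut at about 130% in these data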;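 also: 0% = background luminescence of wells with medium and substrate only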
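Material: human STAT1-deficient U3A cells with stable STAT3-luciferase reporter / Probe or stimulus: IL-6 stimulus at 33 ng/mL final / Schedule: 1 h compound pre-exposure, 6 h IL-6 stimulation, 37 °C / Technique: luminescence / Read-out basis: percent of IL-6-only median luminescence / Control set: IL-6-only high control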
STAT1 inh: STAT1 signaling inhibitors, primary screen, cell-based, HTS, luciferase reporter. NIH 3T3 STAT1-luciferase reporter, IFN-gamma, luminescence. inhibition, % at 5.5 µM. actives 0.35% (n = 200,000). AID 920, 2007;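 active = inhibition above a set limit, the mean inhibition across all tested compounds plus 3 SD, cut at about 34% in these data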;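 also: 0% = IFN-gamma with DMSO and 100% = IFN-gamma with 300 µM nifuroxazide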
STAT3 inh-2: STAT3 reporter inhibitors, retest of hits, confirmation, U3A cells, luciferase, luminescence. shares compounds with STAT3 inh-1. IL-6 STAT3 luciferase reporter; cell line lacks STAT1. inhibition, % at 5.7 µM. actives 45% (n = 1,200);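 active = inhibition above the hit cutoff computed for the primary STAT3 screen, cut at about 44% in these data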;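 also: 0% = IL-6 plus DMSO and 100% = IL-6 plus nifuroxazide control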
NFkB inh STAT3ct: NF-kB reporter inhibitors in human cells, confirmation, counter-screen for STAT3 inhibitor project, cell-based, HEK293T, luciferase, TNF-alpha stimulus; actives 36% (n = 1,200); shares compounds with STAT3 inh-1; inhibition, % at 5.7 µM; TNF-alpha induced;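 active = inhibition above the mean of solvent-only control wells plus 3 SD, cutoff set per campaign, cut at about 13% in these data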;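 also: 0% = TNF-alpha with DMSO and 100% = TNF-alpha with MG high control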
STAT1 inh STAT3c: STAT1 reporter inhibitors, IFN-gamma induced, confirmation, counter-screen for STAT3 inhibitor project, cell-based, NIH 3T3, luciferase luminescence; shares compounds with STAT3 inh-1; actives 27% (n = 1,200); inhibition, % at 5.7 µM; NIH 3T3 STAT1-luciferase reporter;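 active = inhibition above the mean plus 3 SD of solvent-only control wells, limit set per screening run, cut at about 16% in these data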;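 also: 0% = DMSO with IFN-gamma and 100% = nifuroxazide control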
Numbers without * were called inactive; . = not tested or not shown. A selection: hits, their analogues and other compounds. The true share with any hit is near 4.9%.

SMILES	STAT1 act	STAT3 inh-1	APP 5'UTR act	NF-kB neuron act	STAT3 activator	STAT1 inh	STAT3 inh-2	NFkB inh STAT3ct	STAT1 inh STAT3c
Cc1cc(Cl)ccc1NC(=O)C1CCN(S(C)(=O)=O)CC1	101.1	6.0	-5.4	1.48	99.7	-3.5	.	.	.
Cc1ccc(N2C(=O)c3ccccc3C2O)nc1 (stereo unspecified)	99.3	73.6*	113.4	1.3	40.0	1.6	43.8*	8.1	-20.8
CCCCN(C(=O)c1ccc(NC(=O)C(C)C)cc1)c1ccccc1	109.7	10.8	-2.6	1.26	95.0	-13.8	.	.	.
Cc1ccc2c(c1)C(N1CCCC1=O)CC(c1ccco1)N2 (stereo unspecified)	93.4	69.7*	126.9	3.72*	43.0	17.8	37.6	-2.3	-40.8
c1ccc(-c2ccc(-c3ccccn3)nn2)nc1	113.8	51.0*	107.3	2.21	60.9	-13.2	38.3	0.3	-44.4
Cc1ccc2nsnc2c1NS(=O)(=O)c1c(C)ccc2nsnc12	101.6	-14.3	11.4	1.05	120.4	-1.7	.	.	.
CCn1cc([N+](=O)[O-])c(C(=O)Nc2nc(-c3ccc(C)c(C)c3)c(C)s2)n1	102.5	44.9*	10.6	0.96	63.0	-2.7	42.0	-8.9	0.8
O=C(CC(c1ccccc1)c1ccccc1)OCn1nnc2ccccc2c1=O	107.0	-3.0	-8.7	1.28	101.1	-7.6	.	.	.
COC(=O)c1ccc(C(NC(=O)c2cccnc2)NC(=O)c2cccnc2)cc1	101.4	-17.7	-4.6	1.07	116.6	-2.2	.	.	.
Cc1csc2ncnc(NCCc3ccccn3)c12	67.0	72.1*	20.4	0.97	40.2	34.5*	74.7*	24.6*	23.6*
CCCCOc1ccc(C(=O)Nc2cccc(C)n2)cc1	112.0	48.5*	110.6	3.97*	63.8	-13.2	12.6	-17.8	-43.4
COCCCNC(=O)Cn1cc(C(C)=O)c2ccccc21	101.7	11.7	-5.7	1.22	91.4	0.3	.	.	.
Cn1cnnc1SCC(=O)c1c(N)n(Cc2ccccc2)c(=O)n(C)c1=O	96.8	5.4	23.7	1.3	98.5	1.6	.	.	.
CC(C)c1nnc(NC(=O)c2ccc3c(c2)OCO3)s1	79.4	78.9*	147.9*	4.77*	32.4	21.8	48.5*	4.2	-55.5
CCN(CC)C(=O)C1CCN(S(=O)(=O)c2ccc3oc4ccccc4c3c2)CC1	88.2	44.7*	2.4	1.12	68.4	12.9	33.0	5.0	10.7
N#CCC(=O)Nn1c(=S)[nH]c2ccccc2c1=O	95.3	-6.6	-4.6	1.08	107.0	3.5	.	.	.
Cn1ncc([N+](=O)[O-])c1C(=O)Nc1ccc(C2CCCCC2)cc1	120.3	14.7	11.2	1.09	93.0	-23.5	.	.	.
CC(=O)c1cn(CC(=O)Nc2cccc(C)c2C)c2ccccc12	71.6	49.1*	-4.9	0.8	59.9	29.2	43.7*	15.0*	22.6*
COc1ccc(O)c(C(=O)CC(=O)c2ccc(F)cc2)c1	110.2	77.3*	149.3*	2.29	35.1	-11.1	26.7	-10.3	-112.1
Cc1nnc(SCc2nnc(-c3cccs3)o2)s1	95.5	2.5	15.4	1.13	99.3	2.5	.	.	.
Cc1ccc(C)c(N2CCN(C(=O)Nc3ccc4c(c3)N(C)C(=O)CS4)CC2)c1	67.4	45.3*	1.1	0.6	64.7	33.8	37.3	15.1*	19.6*
CCCCOc1ccc(C(=O)NC)cc1	100.0	4.6	.	1.68	98.7	-2.3	.	.	.

Bioassay records as filed in PubChem.
